Test results: ChEMBL document CHEMBL1137343, “4-arylazo-3,5-diamino-1H-pyrazole CDK inhibitors: SAR study, crystal structure in complex with CDK2, selectivity, and cellular effects” (J Med Chem, 2006)

Key:
HOS [1] = test: Antiproliferative activity against HOS cell line; format: functional, cell-based; details: Homo sapiens
In short: (§1)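 Cells grown in DMEM with 10% FCS, glutamine and penicillin/streptomycin at 37 °C, seeded in 96-well plates and preincubated 12 h. Compounds were added in 6-fold dilutions (1-100 µM) for 72 h. IC50 taken from dose-response curves.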

G-361 [2] = test: Viability of G361 cells at 100 uM; format: functional, Homo sapiens
In short: (§2)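 Cells grown in DMEM with 10% FCS and 4 mM glutamine at 37 °C, plated in 96-well format, preincubated 12 h, then exposed 72 h. Live cells measured by Calcein AM (1 h) fluorescence at 485/538 nm; % viable cells given at 100 µM compound.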

MCF7 [3] = test: Viability of MCF7 cells at 100 uM; format: functional, Homo sapiens; in short: as §2
[4] = target: T1, Cyclin-dependent kinase 2/cyclin E (Homo sapiens, UniProt P24941); test: Inhibition of CDK2/Cyclin E in presence of 15 uM ATP; format: protein-complex assay
K562 [5] = test: Antiproliferative activity against K562 cell line; format: functional, cell-based; details: Homo sapiens; in short: as §1
HOS [6] = test: Viability of HOS cells at 100 uM; format: functional, Homo sapiens; in short: as §2
G-361 [7] = test: Antiproliferative activity against G361 cell line; format: functional, cell-based; details: Homo sapiens; in short: as §1
K562 [8] = test: Viability of K562 cells at 100 uM; format: functional, Homo sapiens; in short: as §2
MCF7 [9] = test: Antiproliferative activity against MCF7 cell line; format: functional, cell-based; details: Homo sapiens; in short: as §1
CDK9/cyclin T1 = CDK9/cyclin T1 (Homo sapiens, UniProt P50750); test: Inhibition of CDK9/Cyclin T1 in presence of 100 uM ATP; format: protein-complex assay
Sequence of CDK9/cyclin T1 (O60563 whole entry): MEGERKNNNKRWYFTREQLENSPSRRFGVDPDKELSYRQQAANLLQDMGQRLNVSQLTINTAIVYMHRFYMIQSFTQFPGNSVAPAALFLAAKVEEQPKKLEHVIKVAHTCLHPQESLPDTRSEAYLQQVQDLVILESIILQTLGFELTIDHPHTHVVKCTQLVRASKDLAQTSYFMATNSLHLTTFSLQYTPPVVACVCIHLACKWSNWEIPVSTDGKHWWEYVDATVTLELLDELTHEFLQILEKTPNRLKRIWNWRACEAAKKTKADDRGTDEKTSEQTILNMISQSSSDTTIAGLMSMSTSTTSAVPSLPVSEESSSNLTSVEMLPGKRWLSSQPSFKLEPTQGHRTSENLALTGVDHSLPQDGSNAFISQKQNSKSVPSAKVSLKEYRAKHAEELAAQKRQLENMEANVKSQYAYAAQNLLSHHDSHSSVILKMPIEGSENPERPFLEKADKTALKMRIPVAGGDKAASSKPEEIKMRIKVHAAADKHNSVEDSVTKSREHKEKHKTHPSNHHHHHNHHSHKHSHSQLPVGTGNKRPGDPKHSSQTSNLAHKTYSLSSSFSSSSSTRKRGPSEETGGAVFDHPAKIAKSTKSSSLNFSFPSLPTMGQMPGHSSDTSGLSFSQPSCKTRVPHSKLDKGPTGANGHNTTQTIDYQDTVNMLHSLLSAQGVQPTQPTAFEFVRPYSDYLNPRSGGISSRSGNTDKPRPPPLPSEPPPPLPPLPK
Sequence of CDK9/cyclin T1 (P50750 whole entry): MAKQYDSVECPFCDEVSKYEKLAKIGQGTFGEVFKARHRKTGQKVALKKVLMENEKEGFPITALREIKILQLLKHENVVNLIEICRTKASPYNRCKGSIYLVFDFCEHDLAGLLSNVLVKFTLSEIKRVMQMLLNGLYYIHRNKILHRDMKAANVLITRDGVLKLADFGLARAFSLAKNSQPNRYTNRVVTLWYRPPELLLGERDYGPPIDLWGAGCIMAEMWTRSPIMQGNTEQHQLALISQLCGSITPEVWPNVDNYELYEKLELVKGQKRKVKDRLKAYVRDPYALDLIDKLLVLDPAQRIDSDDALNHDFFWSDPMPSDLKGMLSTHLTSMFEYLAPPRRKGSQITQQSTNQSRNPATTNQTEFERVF

[10] = target: Cyclin-dependent kinase 1/cyclin B (Homo sapiens, UniProt P06493); test: Inhibition of CDK1/Cyclin B in presence of 100 uM ATP; format: protein-complex assay
[11] = target: Cyclin-dependent kinase 4/cyclin D1 (Homo sapiens, UniProt P11802); test: Inhibition of CDK4/Cyclin D1 in presence of 100 uM ATP; format: protein-complex assay
Sequence of Cyclin-dependent kinase 4/cyclin D1 (P11802 whole entry): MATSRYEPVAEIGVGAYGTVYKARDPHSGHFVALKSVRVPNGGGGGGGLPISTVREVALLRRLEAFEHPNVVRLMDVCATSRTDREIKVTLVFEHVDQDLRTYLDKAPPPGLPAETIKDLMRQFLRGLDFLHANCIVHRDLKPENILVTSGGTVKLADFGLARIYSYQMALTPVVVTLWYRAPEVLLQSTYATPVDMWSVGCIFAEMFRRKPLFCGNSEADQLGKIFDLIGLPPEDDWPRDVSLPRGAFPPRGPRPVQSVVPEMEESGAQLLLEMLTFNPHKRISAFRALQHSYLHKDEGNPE
Sequence of Cyclin-dependent kinase 4/cyclin D1 (P24385 whole entry, further chain): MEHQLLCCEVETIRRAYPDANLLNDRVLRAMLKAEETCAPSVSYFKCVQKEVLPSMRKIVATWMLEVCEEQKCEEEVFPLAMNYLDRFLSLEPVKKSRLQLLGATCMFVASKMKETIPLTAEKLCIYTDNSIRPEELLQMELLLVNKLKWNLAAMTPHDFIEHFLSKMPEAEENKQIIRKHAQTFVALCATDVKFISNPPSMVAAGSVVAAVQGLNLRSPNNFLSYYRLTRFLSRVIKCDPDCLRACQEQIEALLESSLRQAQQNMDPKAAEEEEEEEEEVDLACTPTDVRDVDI

[12] = target: Cyclin-dependent kinase 7/ cyclin H (Homo sapiens, UniProt P50613); test: Inhibition of CDK7/Cyclin H in presence of 100 uM ATP; format: protein-complex assay
Sequence of Cyclin-dependent kinase 7/ cyclin H (P51946 whole entry): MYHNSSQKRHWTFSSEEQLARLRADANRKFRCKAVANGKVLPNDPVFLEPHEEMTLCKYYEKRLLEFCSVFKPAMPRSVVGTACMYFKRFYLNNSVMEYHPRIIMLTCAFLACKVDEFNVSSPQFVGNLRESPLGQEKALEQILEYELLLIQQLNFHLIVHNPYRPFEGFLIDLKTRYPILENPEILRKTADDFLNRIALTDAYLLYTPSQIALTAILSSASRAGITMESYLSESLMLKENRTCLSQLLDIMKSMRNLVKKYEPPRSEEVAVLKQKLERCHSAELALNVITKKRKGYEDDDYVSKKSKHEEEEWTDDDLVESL
Sequence of Cyclin-dependent kinase 7/ cyclin H (P50613 whole entry): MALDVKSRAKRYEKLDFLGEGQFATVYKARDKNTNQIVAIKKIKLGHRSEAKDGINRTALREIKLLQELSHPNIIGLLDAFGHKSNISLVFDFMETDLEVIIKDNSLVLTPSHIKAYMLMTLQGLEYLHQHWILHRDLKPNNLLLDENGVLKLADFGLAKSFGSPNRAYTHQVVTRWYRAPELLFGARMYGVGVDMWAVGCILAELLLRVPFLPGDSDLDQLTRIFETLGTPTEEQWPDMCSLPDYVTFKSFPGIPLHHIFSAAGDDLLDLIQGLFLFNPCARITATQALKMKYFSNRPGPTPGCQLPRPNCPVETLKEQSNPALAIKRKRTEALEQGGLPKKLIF

[13] = target: Cyclin-dependent kinase 2/cyclin A (Homo sapiens, UniProt P24941); test: Inhibition of CDK2/Cyclin A in presence of 100 uM ATP; format: protein-complex assay
[14] = target: T1, Cyclin-dependent kinase 2/cyclin E; test: Inhibition of CDK2/Cyclin E in presence of 100 uM ATP; format: protein-complex assay
HT-29 [15] = test: Cell cycle arrest in HT29 cells by accumulation at G0/G1 phase at 70 uM after 6 hrs; format: functional, Homo sapiens
In short: (§3)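 Subconfluent, asynchronous HT-29 cells were treated 3, 6 or 12 h, then pulsed with 10 µM BrdU for 30 min at 37 °C. Cells were fixed in ice-cold 70% ethanol, DNA denatured in 2 M HCl and neutralised with borate. Staining used FITC anti-BrdU, then propidium iodide (0.1 mg/mL) with RNase A. Analysis by flow cytometry with 488 nm laser.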

HT-29 [16] = test: Inhibition of GAPDH mRNA synthesis in HT29 cells measured as number of copies per 10^6 cells by RT PCR at 70 uM after 6 hrs; format: functional, Homo sapiens
In short: (§4)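 HT-29 cells (5 × 10⁶) treated for 3, 6 or 12 h; total RNA extracted with TRI reagent, 3 µg reverse transcribed with random primers and M-MLV RT (42 °C, 60 min). Absolute transcript copies quantified by TaqMan real-time PCR, 50 cycles, against diluted gene-specific amplicon standards (30–1 000 000 copies); duplicate PCR per sample; values are means of four determinations ± SD.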

HT-29 [17] = test: Inhibition of CEA mRNA synthesis in HT29 cells measured as number of copies per 10^6 cells by RT PCR at 70 uM after 12 hrs; format: functional, Homo sapiens
In short: (§5)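 HT-29 cells were treated 3, 6 or 12 h; total RNA extracted with TRI reagent. 3 µg RNA reverse-transcribed with random primers and M-MLV RT at 42 °C for 60 min. CEA transcripts quantified by TaqMan real-time PCR: 50 cycles of 95 °C 15 s and 65 °C 15 s. Absolute copies came from amplicon standards of 30 to 10^6 copies, expressed per 10^6 cells. Samples run in duplicate PCR; values average of four determinations ± SD.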

HT-29 [18] = test: Cell cycle arrest in HT29 cells by accumulation at G2/M phase at 70 uM after 6 hrs; format: functional, Homo sapiens; in short: as §3
HT-29 [19] = test: Inhibition of EpCAM mRNA synthesis in HT29 cells measured as number of copies per 10^6 cells by RT PCR at 70 uM after 6 hrs; format: functional, Homo sapiens; in short: as §4
HT-29 [20] = test: Inhibition of CEA mRNA synthesis in HT29 cells measured as number of copies per 10^6 cells by RT PCR at 70 uM after 3 hrs; format: functional, Homo sapiens; in short: as §5
HT-29 [21] = test: Cell cycle arrest in HT29 cells by accumulation at G0/G1 phase at 70 uM after 12 hrs; format: functional, Homo sapiens; in short: as §3
HT-29 [22] = test: Cell cycle arrest in HT29 cells by accumulation at S phase at 70 uM after 3 hrs; format: functional, Homo sapiens; in short: as §3
HT-29 [23] = test: Inhibition of EpCAM mRNA synthesis in HT29 cells measured as number of copies per 10^6 cells by RT PCR at 70 uM after 3 hrs; format: functional, Homo sapiens; in short: as §4
HT-29 [24] = test: Inhibition of GAPDH mRNA synthesis in HT29 cells measured as number of copies per 10^6 cells by RT PCR at 70 uM after 12 hrs; format: functional, Homo sapiens; in short: as §4
HT-29 [25] = test: Cell cycle arrest in HT29 cells by accumulation at G0/G1 phase at 70 uM after 3 hrs; format: functional, Homo sapiens; in short: as §3
HT-29 [26] = test: Cell cycle arrest in HT29 cells by accumulation at S phase at 70 uM after 6 hrs; format: functional, Homo sapiens; in short: as §3
HT-29 [27] = test: Cell cycle arrest in HT29 cells by accumulation at G2/M phase at 70 uM after 12 hrs; format: functional, Homo sapiens; in short: as §3
HT-29 [28] = test: Inhibition of EpCAM mRNA synthesis in HT29 cells measured as number of copies per 10^6 cells by RT PCR at 70 uM after 12 hrs; format: functional, Homo sapiens; in short: as §4
HT-29 [29] = test: Inhibition of GAPDH mRNA synthesis in HT29 cells measured as number of copies per 10^6 cells by RT PCR at 70 uM after 3 hrs; format: functional, Homo sapiens; in short: as §4
HT-29 [30] = test: Cell cycle arrest in HT29 cells by accumulation at S phase at 70 uM after 12 hrs; format: functional, Homo sapiens; in short: as §3
HT-29 [31] = test: Cell cycle arrest in HT29 cells by accumulation at G2/M phase at 70 uM after 3 hrs; format: functional, Homo sapiens; in short: as §3
HT-29 [32] = test: Inhibition of CEA mRNA synthesis in HT29 cells measured as number of copies per 10^6 cells by RT PCR at 70 uM after 6 hrs; format: functional, Homo sapiens; in short: as §5

Structure (SMILES)	IC50 (HOS [1])	Activity (G-361 [2])	Activity (MCF7 [3])	IC50 [4]	IC50 (K562 [5])	Activity (HOS [6])	IC50 (G-361 [7])	Activity (K562 [8])	IC50 (MCF7 [9])	IC50 (CDK9/cyclin T1)	IC50 [10]	IC50 [11]	IC50 [12]	IC50 [13]	IC50 [14]	other results
Nc1n[nH]c(N)c1/N=N/c1cccc2ccccc12	> 100 µM	55%	56%	10 µM	50 µM	79%	> 100 µM	7.7%	> 100 µM	–	–	–	–	–	–	–
Nc1n[nH]c(N)c1/N=N/c1ccccc1	> 100 µM	75%	74%	22 µM	> 100 µM	83%	> 100 µM	90%	> 100 µM	15 µM	> 100 µM	> 100 µM	> 100 µM	> 100 µM	100 µM	–
Nc1n[nH]c(N)c1/N=N/c1ccccc1O	> 100 µM	74%	72%	2.5 µM	> 100 µM	84%	> 100 µM	72%	> 100 µM	–	–	–	–	–	–	–
Nc1n[nH]c(N)c1/N=N/c1cccc([N+](=O)[O-])c1	> 100 µM	69%	44%	23 µM	79 µM	95%	> 100 µM	28%	65 µM	12.4 µM	> 100 µM	70 µM	> 100 µM	> 100 µM	68 µM	–
Nc1n[nH]c(N)c1/N=N/c1ccc([N+](=O)[O-])cc1	> 100 µM	61%	60%	40 µM	71 µM	80%	> 100 µM	25%	> 100 µM	–	–	–	–	–	–	–
Nc1n[nH]c(N)c1/N=N/c1ccccc1CO	> 100 µM	84%	51%	17 µM	> 100 µM	87%	> 100 µM	86%	> 100 µM	26 µM	> 100 µM	> 100 µM	> 100 µM	> 100 µM	77 µM	–
Nc1n[nH]c(N)c1/N=N/c1cccc(O)c1	> 100 µM	70%	71%	6 µM	> 100 µM	83%	> 100 µM	53%	> 100 µM	1.5 µM	> 100 µM	56 µM	82 µM	> 100 µM	51 µM	–
Nc1n[nH]c(N)c1/N=N/c1ccccc1C(=O)O	> 100 µM	96%	97%	92 µM	> 100 µM	91%	> 100 µM	89%	> 100 µM	–	–	–	–	–	–	–
Nc1n[nH]c(N)c1/N=N/c1cccc(C(=O)O)c1	> 100 µM	93%	102%	28 µM	> 100 µM	94%	> 100 µM	84%	> 100 µM	–	–	–	–	–	–	–
Nc1n[nH]c(N)c1/N=N/c1ccccc1[N+](=O)[O-]	> 100 µM	58%	62%	6.1 µM	100 µM	57%	> 100 µM	48%	> 100 µM	5.6 µM	42 µM	16 µM	77 µM	88 µM	22 µM	–
Nc1n[nH]c(N)c1/N=N/c1cccc2c1CCCC2	92 µM	27%	39%	15 µM	55 µM	32%	77 µM	26%	81 µM	–	–	–	–	–	–	–
CC[C@H](CO)Nc1nc(NCc2ccccc2)c2ncn(C(C)C)c2n1 [SELICICLIB]	–	–	–	–	–	–	–	–	–	–	–	–	–	–	–	Activity (HT-29 [15]): 44%; Activity (HT-29 [16]): 3146605; Activity (HT-29 [17]): 24350; Activity (HT-29 [18]): 55.9%; Activity (HT-29 [19]): 6151085; Activity (HT-29 [20]): 30568; Activity (HT-29 [21]): 64.5%; Activity (HT-29 [22]): 1.1%; Activity (HT-29 [23]): 8258813; Activity (HT-29 [24]): 3926015; Activity (HT-29 [25]): 48%; Activity (HT-29 [26]): 0.1%; Activity (HT-29 [27]): 34.5%; Activity (HT-29 [28]): 6863365; Activity (HT-29 [29]): 3945095; Activity (HT-29 [30]): 1.1%; Activity (HT-29 [31]): 50.9%; Activity (HT-29 [32]): 19150
Nc1n[nH]c(N)c1/N=N/c1ccc(C(=O)O)cc1	> 100 µM	86%	97%	> 100 µM	> 100 µM	92%	> 100 µM	96%	> 100 µM	–	–	–	–	–	–	–
